Compound activity as filed in PubChem BioAssay.
14-3-3 Bad inh – disrupts binding of bovine 14-3-3 zeta to phospho-Bad peptide; TR-FRET 14-3-3zeta/Dy647-pBad peptide displacement, 1 h; 0.71% of 220,000 active; inhibition, % at 21.7 µM;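 active means inhibition above about 70%, limit read from the data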
KCC2 mod – KCC2 (human) Cl- transport modulation; KCC2 cells, thallium flux FluoZin-2 fluorescence; B-score of Tl+ flux slope (higher = more flux/activation; lower = inhibition) at 10 µM; 2.2% of 190,000 active; AID 1456;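 active means thallium flux slope and its plate-corrected score both differing from the plate sample mean at a set confidence after two filtering rounds, in either direction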;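 further: slope of fluorescence scaled to starting intensity during 10 to 20 s after thallium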
RBBP9 inh – blocks human serine hydrolase RBBP9; inhibition, % at 7.94 µM; O75884; 0.2% of 220,000 active; recombinant RBBP9, FP-Rh probe fluorescence polarization;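 active means inhibition above the campaign mean of all tested compounds plus 3 SD, cut at about 14% in these data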
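Measured by: FP readout at 525/598 nm; material: recombinant human RBBP9; also added: Serine-hydrolase probe FP-Rh, 375 nM pre-mixing; medium: Tris buffer pH 8.0, NaCl, Pluronic; replication: one well per compound; doses: one concentration, 7.94 µM nominal, 0.794% DMSO; timing: preincubation 30 min plus labeling 45 min at 25 °C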
p47phox inh – p47phox (human) inhibition; AID 1274; 0.53% of 220,000 active; P14598; inhibition, % at 24.7 µM; p47phox/p22phox peptide binding, fluorescence polarization, 2 h;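 active means inhibition above about 30%, limit read from the data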
ROMK primary – human ROMK K+ channel modulation, primary screen. P48048. Tet-inducible ROMK, thallium flux fluorescence; actives lie on both sides. B-score at 10 µM. 2% of 130,000 active;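 active means signal ratio slope over the read window, or its plate-corrected B-score, at least 3 SD from the plate mean, either direction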;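 further: B-score of the F/F0 ratio slope over 7 to 12 s after thallium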
Target sequence (P48048 whole entry, looked up): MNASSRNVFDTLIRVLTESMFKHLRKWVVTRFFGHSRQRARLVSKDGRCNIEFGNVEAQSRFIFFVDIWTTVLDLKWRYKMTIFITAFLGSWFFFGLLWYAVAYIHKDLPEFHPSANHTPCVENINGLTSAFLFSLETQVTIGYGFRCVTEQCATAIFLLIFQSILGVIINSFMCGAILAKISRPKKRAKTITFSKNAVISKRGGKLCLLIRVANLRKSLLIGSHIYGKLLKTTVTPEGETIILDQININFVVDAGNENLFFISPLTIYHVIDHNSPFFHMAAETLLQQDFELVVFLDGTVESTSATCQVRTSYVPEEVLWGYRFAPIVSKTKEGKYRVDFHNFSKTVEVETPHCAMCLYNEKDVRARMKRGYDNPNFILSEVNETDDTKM
WT yeast gro inh – growth inhibition of WT yeast, mitochondrial fusion screen | mitochondrial fusion phenotypic screen, WT strain | inhibition, % at 10 µM | 2.1% of 190,000 active; in the data active means inhibition above about 58%; tested in S. cerevisiae
ROMK hit retest – human ROMK channel modulation, retest confirmation | shares compounds with ROMK primary | ROMK thallium flux, fluorescence ratio; active compounds read low | normalized thallium flux (F/F0 slope) at 10 µM | 54% of 3,000 active | AID 1917;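 active means Flux at 10 µM at least 3 SD below or above vehicle control mean in one or both replicates; inconclusive means no clear call, values can overlap the other calls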
Each line names hits and unclear results; the compound was inactive in the other large screens (follow-up assays come after a bar, where shown). The list is not random: actives were taken first. Their share in the collection is about 5.8%.

Cn1c(-c2ccccc2)c(CCO)c2ccccc21	none (no result: ROMK primary)
O=C(Cc1ccccc1)NNC(=O)c1ccccc1C(=O)O	none (no result: ROMK primary, WT yeast gro inh)
O=C(Nc1ccc(S(=O)(=O)N2CCCCC2)cc1)c1ccc(CN2CCOCC2)cc1	none (no result: ROMK primary) | ROMK hit retest 0.059
Cc1cc(Br)ccc1OCCN1CC(C)OC(C)C1 (stereo not drawn)	none
COc1ccc(C(=O)CSc2[nH]c(=O)cc(C(F)(F)F)c2C#N)cc1	none (no result: KCC2 mod, ROMK primary, WT yeast gro inh) | ROMK hit retest 0.068
Fc1ccc(-c2nnc(CSc3nnc4ccccn34)o2)cc1	none
OC(CNCc1cccc(Br)c1)c1ccccc1 (stereo not drawn)	none
COc1ccc(N2C(=O)C3NN=C(C(=O)OCc4ccccc4)C3C2=O)cc1 (stereo not drawn)	none
CC1(C)Cc2c(sc3nc(SCC(=O)NCc4ccco4)n(-c4ccccc4)c(=O)c23)CS1	none | ROMK hit retest 0.0554
Cc1cccnc1NC(=S)Nc1ccc(Br)cc1Cl	none
O=C(NNC(=O)c1ccncc1)NC1CCCCC1	none
COc1ccc2nc(NC(=O)Nc3ccccc3)sc2c1	none (no result: ROMK primary)
Cc1ccc(NC(=O)COc2ccccc2CNC(C)(C)CC(C)(C)C)cc1	ROMK primary -3.6 | ROMK hit retest 0.05
Cc1ccc(/C=C2/C(=O)ON=C2c2ccccc2)o1	none (no result: ROMK primary, WT yeast gro inh) | ROMK hit retest 0.04
O=C(NC(Cc1ccccc1)C(=O)O)/C(=C/c1ccccc1)NC(=O)c1cccc(Br)c1 (stereo not drawn)	none
Cc1ccc(C(=O)OCC(=O)Nc2ccccc2)cc1NC(=O)c1ccco1	ROMK primary -5.4 | ROMK hit retest inactive
CC(C)CCNC(=O)CN(Cc1ccc2c(c1)OCO2)C(=O)Cn1nnc(-c2cccs2)n1	ROMK primary -3.05 (no result: KCC2 mod) | ROMK hit retest 0.0678
COc1cc(C(C(=O)NC2CCCCC2)N(Cc2ccco2)C(=O)c2cnccn2)cc(OC)c1OC (stereo not drawn)	ROMK primary -13 | ROMK hit retest inactive
CC(=O)c1c(C)n(C)c2ccc(OC(=O)c3ccc([N+](=O)[O-])cc3)cc12	none
COc1ccc(C2C(C(=O)c3ccco3)=C(O)C(=O)N2CCc2ccccc2)cc1OC (stereo not drawn)	none (no result: KCC2 mod)
CCC(=O)NC(=S)Nc1cccc(NC(=O)c2ccccc2)c1	none (no result: ROMK primary)
CC(=C/c1ccc(C(C)C)cc1)/C=N/NC(=O)Cn1nnnc1N	none (no result: ROMK primary, WT yeast gro inh)
O=C(Nc1cccc(O)c1)c1cc(S(=O)(=O)N2CCCC2)ccc1Cl	ROMK primary 3.4 | ROMK hit retest 0.1
COc1ccc(CN(C)CCc2ccccn2)cc1OC	none (no result: KCC2 mod, ROMK primary)
CCCCc1ccc(NC2=NCC(=O)N2CCc2ccccc2)cc1	none
Cc1ccc(Oc2c(C(N)=O)cc([N+](=O)[O-])cc2[N+](=O)[O-])cc1	ROMK primary -2.3 | ROMK hit retest 0.035
Cc1cc(NC(=O)CSc2nc(CCC3CCCC3)nc3ccccc23)no1	none (no result: ROMK primary)
CCC(CC)c1nnc(NC(=O)C2=NNC(=O)CC2)s1	none
CCc1nnc(NC(=O)[C@@H](NC(=O)c2cc(OC)cc(OC)c2)C(C)C)s1	none
Oc1ccc(/C=N/N2CCN(C3c4ccccc4-c4ccccc43)CC2)cc1	none (no result: KCC2 mod, ROMK primary, WT yeast gro inh)
CNCC(=O)N(CC(C)C)c1c(N)n(CC(C)C)c(=O)[nH]c1=O	none
Cc1sc2cc3c(c(C(=O)c4ccccc4)[n+]2c1C)-c1cccc2cccc-3c12	p47phox inh 37, ROMK primary -3.1, WT yeast gro inh 70 | ROMK hit retest 0.055
Cc1ccc(Cl)cc1NC(=O)COC(=O)c1ccc(N2CCCC2)c([N+](=O)[O-])c1	none
O=C(COC(=O)c1cc(S(=O)(=O)N2CCCC2)ccc1O)Nc1ccc(S(=O)(=O)N2CCOCC2)cc1	none (no result: ROMK primary, WT yeast gro inh)
Cc1cc2cc(CN(CCN(C)C)C(=S)NCc3ccco3)c(=O)[nH]c2cc1C	ROMK primary -3.71 | ROMK hit retest 0.0594
CC(/C=N/NC(=O)c1cc(-c2ccncc2)nc2ccccc12)=C\c1ccco1	ROMK primary 3.7 | ROMK hit retest inactive
FC(F)(Cl)c1nnc2ccc(Cl)nn12	none
COCCSc1nnc(NC(=O)c2ccc(OC)c([N+](=O)[O-])c2)s1	none
